Laboratory results reported in ChEMBL document CHEMBL3352313 (J Med Chem, 2014).

What was measured:
[1] = biological target: T1, Muscarinic acetylcholine receptor M5 (Homo sapiens, UniProt P08912); assay: Positive allosteric modulator activity at human muscarinic acetylcholine receptor subtype 5 expressed in CHO cells by calcium mobilization assay; type: functional, cell-based
T1 sequence (P08912 whole entry): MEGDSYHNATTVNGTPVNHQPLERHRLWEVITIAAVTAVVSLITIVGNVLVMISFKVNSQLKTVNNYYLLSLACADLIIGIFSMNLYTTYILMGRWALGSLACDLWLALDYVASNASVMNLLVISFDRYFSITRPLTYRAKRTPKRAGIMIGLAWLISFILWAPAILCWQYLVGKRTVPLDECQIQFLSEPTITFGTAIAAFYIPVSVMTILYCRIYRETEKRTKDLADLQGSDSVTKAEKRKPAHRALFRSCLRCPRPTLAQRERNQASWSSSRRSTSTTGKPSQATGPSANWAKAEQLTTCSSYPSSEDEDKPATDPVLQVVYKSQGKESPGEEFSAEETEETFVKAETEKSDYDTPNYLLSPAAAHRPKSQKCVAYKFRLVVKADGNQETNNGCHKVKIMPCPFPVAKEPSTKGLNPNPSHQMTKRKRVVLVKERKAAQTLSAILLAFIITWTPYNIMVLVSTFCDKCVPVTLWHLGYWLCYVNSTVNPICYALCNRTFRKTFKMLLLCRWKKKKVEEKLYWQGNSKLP

[2] = biological target: T2, Muscarinic acetylcholine receptor M5 (Homo sapiens) (UniProt P08912); assay: Positive allosteric modulator activity at human muscarinic acetylcholine receptor subtype 5 expressed in CHO cells by calcium mobilization assay relative to acetylcholine; type: functional, cell-based
T2 sequence (whole entry): T1 sequence (P08912 whole entry)

[3] = biological target: T2, Muscarinic acetylcholine receptor M5 (Homo sapiens); assay: Positive allosteric modulator activity at human muscarinic acetylcholine receptor subtype 5 expressed in CHO cells assessed as fold shift in acetylcholine-induced response at 10 uM by calcium mobilization assay; type: functional, cell-based
How it was run: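 In hM5 CHO cells by calcium mobilization, PAM at a fixed 10 μM or vehicle is added before an ACh concentration-response curve. Fold shift is the ratio of ACh potency without PAM to potency with PAM.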

[4] = Intrinsic clearance in rat liver microsomes; type: ADME; conditions: read-out: CLH
How it was run: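 Microsomal intrinsic clearance, used in the well-stirred model of organ clearance, not corrected for plasma fraction unbound, to predict hepatic clearance.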

[5] = biological target: T2, Muscarinic acetylcholine receptor M5 (Homo sapiens); assay: Displacement of [3H]NMS from human muscarinic acetylcholine receptor subtype 5 expressed in CHO cell membranes assessed as radioligand binding level by scintillation counting method

Row | Compound | EC50 ([1]; read-out: EC50) [nM] | %max [2] [%] | also measured
1 | CCN(Cc1ccccc1)C(=O)C1CCN(S(=O)(=O)c2ccncc2)CC1 | > 10000 | – | –
2 | CCN(C(=O)C1CCN(S(=O)(=O)c2ccc3c(c2)CCO3)CC1)[C@H](C)c1ccccc1 | 1110 | 88 | –
3 | CCN(Cc1ccccc1)C(=O)C1CCN(S(=O)(=O)c2c(C)noc2C)CC1 | > 10000 | – | –
4 | CCN(Cc1ccccc1)C(=O)C1CCN(S(=O)(=O)c2ccc3c(c2)OCCO3)CC1 | – | – | fold change (FC) [3]: 2.3
5 | CCN(Cc1cccc(F)c1)C(=O)C1CCN(S(=O)(=O)c2ccc3cn[nH]c3c2)CC1 | 1500 | 89 | –
6 | CCN(Cc1ccccc1)C(=O)C1CCN(S(=O)(=O)c2ccc(C(F)(F)F)nc2)CC1 | > 10000 | – | –
7 | CCN(C(=O)C1CCN(S(=O)(=O)c2ccc3[nH]ncc3c2)CC1)[C@H](C)c1ccccc1 | 740 | 86 | fold change (FC) [3]: 12
8 | CCN(Cc1ccc(F)cc1)C(=O)C1CCN(S(=O)(=O)c2ccc3cn[nH]c3c2)CC1 | > 10000 | 55 | –
9 | CCN(Cc1ccccc1)C(=O)C1CCN(S(=O)(=O)c2ccc3cccnc3c2)CC1 | > 10000 | 66 | –
10 | CCN(Cc1ccccc1)C(=O)C1CCN(S(=O)(=O)c2cccc3nsnc23)CC1 | > 10000 | – | –
11 | CCN(Cc1ccccc1)C(=O)C1CCN(S(=O)(=O)c2ccccc2OC)CC1 | > 10000 | – | –
12 | CCN(Cc1ccccc1)C(=O)C1CCN(S(=O)(=O)c2c[nH]cn2)CC1 | > 10000 | – | –
13 | CCN(C(=O)C1CCN(S(=O)(=O)c2ccc(OC)cc2)CC1)[C@@H](C)c1ccccc1 | – | – | EC50 ([1]; cho): Not Active
14 | CCN(Cc1ccccc1)C(=O)C1CCN(S(=O)(=O)c2ccc(C)s2)CC1 | > 10000 | 64 | –
15 | CC(C)N(Cc1ccccc1C(F)(F)F)C(=O)C1CCN(S(=O)(=O)c2ccc3[nH]ncc3c2)CC1 | > 10000 | 54 | –
16 | CCN(Cc1ccccc1)C(=O)C1CCN(S(=O)(=O)c2ccccn2)CC1 | > 10000 | – | –
17 | CCN(Cc1cccc(C(F)(F)F)c1)C(=O)C1CCN(S(=O)(=O)c2ccc3cn[nH]c3c2)CC1 | 5600 | 59 | –
18 | O=C(C1CCN(S(=O)(=O)c2ccc3[nH]ncc3c2)CC1)N(Cc1ccccc1C(F)(F)F)C1CC1 | – | – | EC50 ([1]; cho): Not Active
19 | CCN(Cc1ccccc1OC)C(=O)C1CCN(S(=O)(=O)c2ccc3cn[nH]c3c2)CC1 | 750 | 92 | –
20 | CCN(Cc1ccccc1)C(=O)C1CCN(S(=O)(=O)c2ccc(OC)c(OC)c2)CC1 | > 10000 | 57 | –
21 | O=C(C1CCN(S(=O)(=O)c2ccc3[nH]ncc3c2)CC1)N(CCO)Cc1ccccc1C(F)(F)F | > 10000 | 60 | –
22 | CCN(Cc1ccccc1)C(=O)C1CCN(S(=O)(=O)c2cccc3c2OCCO3)CC1 | > 10000 | 53 | –
23 | CCN(C(=O)C1CCN(S(=O)(=O)c2ccc(OC)cc2)CC1)[C@H](C)c1ccccc1 | 970 | 90 | fold change (FC) [3]: 7
24 | CCN(Cc1ccccc1)C(=O)C1CCN(S(=O)(=O)c2cccnc2)CC1 | > 10000 | – | –
25 | CN1[C@@H]2CC[C@H]1C[C@@H](OC(=O)C(CO)c1ccccc1)C2 (stereo partly specified) | – | – | %max [5]: 1.8%
26 | O=C(C1CCN(S(=O)(=O)c2ccc3[nH]ncc3c2)CC1)N(Cc1ccccc1C(F)(F)F)CC1CCC1 | 130 | 103 | CLint scaled [4]: > 500 mL/min/kg
27 | CCN(Cc1ccc(C(F)(F)F)cc1)C(=O)C1CCN(S(=O)(=O)c2ccc3cn[nH]c3c2)CC1 | – | – | EC50 ([1]; cho): Not Active

Second part, led by results:

Row | EC50 ([1]; read-out: EC50) [nM] | %max [2] [%] | Compound | also measured
28 | 6200 | 69 | CCN(Cc1ccccc1)C(=O)C1CCN(S(=O)(=O)c2ccccc2)CC1 | –
29 | 480 | 92 | CCN(Cc1ccccc1C(F)(F)F)C(=O)C1CCN(S(=O)(=O)c2ccc3cn[nH]c3c2)CC1 | fold change (FC) [3]: 7
30 | 1700 | 86 | CCN(Cc1ccccc1)C(=O)C1CCN(S(=O)(=O)c2ccc3cn[nH]c3c2)CC1 | fold change (FC) [3]: 4.8
31 | 930 | 80 | CCN(C(=O)C1CCN(S(=O)(=O)c2ccc3occc3c2)CC1)[C@H](C)c1ccccc1 | –
32 | 7400 | 93 | CCN(Cc1ccccc1)C(=O)C1CCN(S(=O)(=O)c2ccc3c(c2)OCO3)CC1 | –
33 | 160 | 94 | CCCN(Cc1ccccc1C(F)(F)F)C(=O)C1CCN(S(=O)(=O)c2ccc3[nH]ncc3c2)CC1 | –
34 | 150 | 100 | CCC(C)N(Cc1ccccc1C(F)(F)F)C(=O)C1CCN(S(=O)(=O)c2ccc3[nH]ncc3c2)CC1 (stereo unspecified) | –
35 | 2600 | 85 | CCN(Cc1cccc(OC)c1)C(=O)C1CCN(S(=O)(=O)c2ccc3cn[nH]c3c2)CC1 | –
36 | 1300 | 95 | O=C(C1CCN(S(=O)(=O)c2ccc3[nH]ncc3c2)CC1)N(CCF)Cc1ccccc1C(F)(F)F | –
37 | 870 | 78 | CCN(Cc1cccc(C)c1)C(=O)C1CCN(S(=O)(=O)c2ccc3cn[nH]c3c2)CC1 | –
38 | 1800 | 84 | O=C(C1CCN(S(=O)(=O)c2ccc3[nH]ncc3c2)CC1)N(Cc1ccccc1C(F)(F)F)C1CCC1 | –
39 | 120 | 104 | CC(C)(C)CN(Cc1ccccc1C(F)(F)F)C(=O)C1CCN(S(=O)(=O)c2ccc3[nH]ncc3c2)CC1 | CLint scaled [4]: > 500 mL/min/kg
40 | 3000 | 81 | CCN(Cc1ccccc1)C(=O)C1CCN(S(=O)(=O)c2ccc3nsnc3c2)CC1 | –
41 | 730 | 97 | CCN(C(=O)C1CCN(S(=O)(=O)c2ccc3c(c2)CCC3)CC1)[C@H](C)c1ccccc1 | –
42 | 1600 | 77 | CCN(Cc1cccc(Cl)c1)C(=O)C1CCN(S(=O)(=O)c2ccc3cn[nH]c3c2)CC1 | –
43 | 640 | 93 | CCN(Cc1ccccc1Cl)C(=O)C1CCN(S(=O)(=O)c2ccc3cn[nH]c3c2)CC1 | –
44 | 3300 | 84 | CCN(Cc1ccccc1)C(=O)C1CCN(S(=O)(=O)c2ccc(OC)cc2)CC1 | –
45 | 870 | 103 | CCN(Cc1ccccc1C)C(=O)C1CCN(S(=O)(=O)c2ccc3cn[nH]c3c2)CC1 | –
46 | 2400 | 80 | CCN(Cc1ccccc1)C(=O)C1CCN(S(=O)(=O)c2ccc3occc3c2)CC1 | –
47 | 120 | 102 | O=C(C1CCN(S(=O)(=O)c2ccc3[nH]ncc3c2)CC1)N(Cc1ccccc1C(F)(F)F)CC1CC1 | CLint scaled [4]: > 500 mL/min/kg
48 | 3100 | 77 | CCN(Cc1ccccc1)C(=O)C1CCN(S(=O)(=O)c2cccc(OC)c2)CC1 | –
49 | 760 | 87 | CCN(C(=O)C1CCN(S(=O)(=O)c2ccc3cn[nH]c3c2)CC1)[C@H](C)c1ccccc1 | –
50 | 350 | 78 | CCN(Cc1ccccc1Cl)C(=O)C1CCN(S(=O)(=O)c2ccc3[nH]ncc3c2)CC1 | –
51 | 1600 | 86 | CCN(Cc1ccccc1)C(=O)C1CCN(S(=O)(=O)c2ccc3[nH]ncc3c2)CC1 | fold change (FC) [3]: 5.4
52 | 1800 | 79 | C=CCN(Cc1ccccc1C(F)(F)F)C(=O)C1CCN(S(=O)(=O)c2ccc3[nH]ncc3c2)CC1 | –
53 | 2100 | 84 | CCN(Cc1ccccc1F)C(=O)C1CCN(S(=O)(=O)c2ccc3cn[nH]c3c2)CC1 | –
